The values that follow come from ChEMBL document CHEMBL4393665 (Eur J Med Chem, 2019).

Series [1] has as its target T1, ATP-dependent translocase ABCB1 (Homo sapiens, UniProt P08183). As to the kind of experiment: Inhibition of P-gp in human K562/DOX cells assessed as drug level causing 50% increase in nuclear pirarubicin concentration incubated for 30 mins by spectroflurometry. The class given is cell-based. The note with it: read-out: I0.5. An outline of the steps:
(§1)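 Pirarubicin uptake into nuclei was measured in P-gp-overexpressing, doxorubicin-resistant K562/DOX cells. [I]0.5 is the modulator concentration giving a half-maximal increase (α = 0.5) in nuclear pirarubicin concentration. αmax is the maximum increase obtainable in resistant cells. Mean ± SE of three independent experiments.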

Series [2] is described as follows: Half life in PBS at 1 uM by LC-MS/MS analysis. In kind it is physicochemical. An outline of the steps: (§2)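 Samples were incubated in phosphate buffer or human plasma and analysed by LC-MS/MS in product ion scan mode. Analyte concentration was monitored over incubation time. The slope of ln(concentration) versus time gave the first-order degradation rate constant k, and t1/2 was calculated from k. Ketoprofen ethyl ester served as a reference to confirm that the plasma batch was enzymatically active.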

Series [3] is described as follows: Half life in human plasma at 1 uM by LC-MS/MS analysis. In kind it is ADME, cell-free. An outline of the steps: as §2
In series [4] the target is T1, ATP-dependent translocase ABCB1. As to the kind of experiment: Inhibition of P-gp in human K562/DOX cells assessed as drug level causing maximum increase in nuclear pirarubicin concentration incubated for 30 mins by spectroflurometry relative to control. To be noted: 0.5 h. In kind it is cell-based. The procedure, abridged:
as §1

For series [5] the target is unchanged. As to the kind of experiment: Inhibition of P-glycoprotein-mediated Rhodamine-123 efflux in human K562/DOX cells assessed as […] at 1 uM […] by flow cytometry relative to control. The class given is cell-based. On the set-up: scale not given: the % may be the effect or the level left. The note with it: 0.5 h. The procedure, abridged:
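K562/DOX cells were loaded with 5 µM rhodamine-123 for 30 min. They were then washed and held 10 min in rhodamine-free medium, with or without modulator at 1.0 µM. Verapamil at 3.0 µM was the reference. Flow cytometry median fluorescence after efflux was divided by that after uptake and expressed as a percentage. Mean ± SE of three independent experiments.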
In general terms: In flow cytometry, cells or beads pass a laser one at a time.

Series [6] has the same target. As to the kind of experiment: Inhibition of P-glycoprotein-mediated Rhodamine-123 efflux in human K562 cells assessed as Rhodamine-123 accumulation at 1 uM preincubated for 15 mins followed by Rhodamine-123 addition measured after 30 mins by flow cytometry. To be noted: k562, 0.5 h. The class given is cell-based.
Series [7] has the same target. As to the kind of experiment: Inhibition of P-glycoprotein (unknown origin) in MDCK-MDR1 assessed as inhibtion of calcein-AM transport incubated for 30 mins by fluorescence assay. In kind it is cell-based.
Series [8] has the same target. As to the kind of experiment: Inhibition of P-glycoprotein (unknown origin) in MDCK-MDR1 assessed as reduction of ATP consumption pre-incubated for 2 hrs followed by substrate addition shaken for 5 mins by luminescence assay. The class given is cell-based. The note with it: mdck-mdr1, 5 min.
For series [9], the target named is T2, Broad substrate specificity ATP-binding cassette transporter ABCG2 (Homo sapiens, UniProt Q9UNQ0).
T2 sequence (Q9UNQ0 whole entry): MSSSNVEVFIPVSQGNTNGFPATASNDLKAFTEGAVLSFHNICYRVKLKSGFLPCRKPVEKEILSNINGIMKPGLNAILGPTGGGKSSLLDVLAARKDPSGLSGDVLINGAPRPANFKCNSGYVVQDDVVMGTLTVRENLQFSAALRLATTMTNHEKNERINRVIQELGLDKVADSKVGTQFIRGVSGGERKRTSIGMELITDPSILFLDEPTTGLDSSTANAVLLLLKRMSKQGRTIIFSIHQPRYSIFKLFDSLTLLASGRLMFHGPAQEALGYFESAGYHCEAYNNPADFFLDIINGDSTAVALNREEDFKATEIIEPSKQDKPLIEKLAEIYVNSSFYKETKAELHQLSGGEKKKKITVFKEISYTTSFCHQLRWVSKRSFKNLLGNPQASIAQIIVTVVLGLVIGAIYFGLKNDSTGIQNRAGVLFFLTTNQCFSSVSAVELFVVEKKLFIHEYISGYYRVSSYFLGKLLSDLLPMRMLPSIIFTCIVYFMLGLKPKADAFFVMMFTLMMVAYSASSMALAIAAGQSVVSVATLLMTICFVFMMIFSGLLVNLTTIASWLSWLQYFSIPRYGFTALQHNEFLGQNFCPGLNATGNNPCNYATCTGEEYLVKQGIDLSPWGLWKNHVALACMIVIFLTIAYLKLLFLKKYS
As to the kind of experiment: Inhibition of BCRP (unknown origin) in MDCK-BCRP assessed as inhibtion of hoechst 33342 transport incubated for 30 mins by fluorescence assay.

A short description of series [10]: Drug degradation in human plasma at 1 uM measured upto 120 mins by LC-MS/MS analysis. The class given is ADME, cell-free. The note with it: 2 h. An outline of the steps:
as §2

The structures appear in SMILES notation. Some results are limits rather than exact numbers.

T1 sequence (P08183 whole entry): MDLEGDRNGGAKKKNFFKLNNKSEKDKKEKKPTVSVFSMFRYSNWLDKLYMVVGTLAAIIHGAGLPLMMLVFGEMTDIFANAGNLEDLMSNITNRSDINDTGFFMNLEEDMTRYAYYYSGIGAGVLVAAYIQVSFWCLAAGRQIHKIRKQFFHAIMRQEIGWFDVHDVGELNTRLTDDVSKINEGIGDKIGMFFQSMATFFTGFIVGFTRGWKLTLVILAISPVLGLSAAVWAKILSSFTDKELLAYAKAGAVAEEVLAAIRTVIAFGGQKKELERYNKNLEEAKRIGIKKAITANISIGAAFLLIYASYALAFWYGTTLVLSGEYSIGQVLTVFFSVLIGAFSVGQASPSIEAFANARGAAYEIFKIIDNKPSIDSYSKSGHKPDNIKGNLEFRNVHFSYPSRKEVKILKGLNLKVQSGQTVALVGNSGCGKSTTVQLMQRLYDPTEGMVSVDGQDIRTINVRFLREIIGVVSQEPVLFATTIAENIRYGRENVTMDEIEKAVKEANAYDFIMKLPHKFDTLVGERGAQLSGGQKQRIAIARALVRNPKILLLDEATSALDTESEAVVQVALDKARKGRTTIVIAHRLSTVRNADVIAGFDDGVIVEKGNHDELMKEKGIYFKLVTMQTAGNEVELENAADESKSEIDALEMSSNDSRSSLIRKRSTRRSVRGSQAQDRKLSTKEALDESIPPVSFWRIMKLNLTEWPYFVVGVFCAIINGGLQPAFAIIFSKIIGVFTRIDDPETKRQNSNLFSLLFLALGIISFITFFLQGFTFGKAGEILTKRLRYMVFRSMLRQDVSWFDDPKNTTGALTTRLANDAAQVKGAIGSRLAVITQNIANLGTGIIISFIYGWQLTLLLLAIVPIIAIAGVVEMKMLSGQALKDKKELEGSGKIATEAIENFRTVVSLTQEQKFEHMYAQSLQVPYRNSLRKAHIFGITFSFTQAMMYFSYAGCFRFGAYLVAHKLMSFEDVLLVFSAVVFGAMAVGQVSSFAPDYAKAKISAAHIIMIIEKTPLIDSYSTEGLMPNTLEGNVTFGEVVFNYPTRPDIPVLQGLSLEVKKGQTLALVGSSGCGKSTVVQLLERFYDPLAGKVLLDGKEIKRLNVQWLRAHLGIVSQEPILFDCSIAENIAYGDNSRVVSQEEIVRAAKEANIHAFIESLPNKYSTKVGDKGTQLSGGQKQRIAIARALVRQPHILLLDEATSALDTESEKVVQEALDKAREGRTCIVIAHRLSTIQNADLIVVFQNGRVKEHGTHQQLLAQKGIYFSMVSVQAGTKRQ

For `COc1cc(/C=C/C(=O)OCCCN(C)CCCCCCCOC(=O)c2c3ccccc3cc3ccccc23)cc(OC)c1OC`, the IC50 in series [1] is 40 nM. Also, the half-life at 1 µM in series [2] and in series [3] was > 4 h in each case. Moreover, the Alpha max in series [4] came out at 0.88. The Activity in series [5] was 84.7%. The “inhibition (INH)” value in [6] and in series [8] was “Not Active” throughout. For the same molecule, the figures for the half-maximal effective concentration (EC50) in series [7] and in [9] were 260 nM and 3000 nM, respectively.
As to `COc1cc(/C=C/C(=O)OCCCCCCN(C)CCCCOC(=O)c2c3ccccc3cc3ccccc23)cc(OC)c1OC`, the IC50 in [1] was 20 nM. In addition, the half-life at 1 µM in series [2] and in series [3] was > 4 h throughout. Moreover, the Alpha max in series [4] is 0.94. The Activity in series [5] came to 92.8%. The “inhibition (INH)” value in [6] and in [8] was “Not Active” throughout. The values for the concentration giving a half-maximal response (EC50) in [7] and in series [9] were 520 nM and 3800 nM, respectively.
For `COc1cc(/C=C/C(=O)OCCCN(C)CCCCCCOC(=O)c2cc(OC)c(OC)c(OC)c2)cc(OC)c1OC`, the IC50 in [1] turned out to be 390 nM. The half-life at 1 µM in [2] is > 4 h; in series [3], 0.65 h. The Alpha max in series [4] was 0.99. Besides, the Stability result in series [10] is “Unstable”.
On to `COc1cc(/C=C/C(=O)OCCCCCCCN(C)CCCOC(=O)c2cc(OC)c(OC)c(OC)c2)cc(OC)c1OC`, for which the IC50 in [1] is 60 nM. Moreover, the half-life at 1 µM in [2] and in [3] was > 4 h in each case. Also, the Alpha max in series [4] was found to be 0.99. Further, the Activity in [5] was 58.4%. The “inhibition (INH)” value in series [6] and in series [8] was “Not Active” each time. For the same molecule, the concentration giving a half-maximal response (EC50) in series [7] is 210 nM; in series [9], 8100 nM.
As to `COc1cc(/C=C/C(=O)OCCCCN(C)CCCCCCOC(=O)c2c3ccccc3cc3ccccc23)cc(OC)c1OC`, in series [1], the IC50 amounted to 10 nM. Also, the half-life at 1 µM in [2] and in [3] was > 4 h in each case. Moreover, in series [4], the Alpha max was determined as 0.95. Besides, the Activity in series [5] came out at 64.6%. Besides, the “inhibition (INH)” value in series [6] is given as “Not Active”; in series [8] it was “Active”. Besides, the concentration for a half-maximal effect (EC50) is 850 nM in series [7] and 3300 nM in series [9].
`COc1cc(/C=C/C(=O)OCCCCN(C)CCCCCOC(=O)c2cc(OC)c(OC)c(OC)c2)cc(OC)c1OC`: the IC50 in series [1] was 270 nM. The half-life at 1 µM in [2] and in [3] was > 4 h throughout. Also, the Alpha max in series [4] was 0.99. For the same molecule, the Stability entry in [10] is listed as “Stable”.

Usually half-life stands for how long it takes for the measured level to halve. Broadly, the EC50 is the midpoint of the concentration-response curve.
